CFTR F508del cor – CFTR F508del correction in bronchial cells. CFBE cells, YFP halide quenching; stimulated with forskolin plus potentiator P3; % fluorescence drop versus neutral controls. activity (quench increase), % at 7.58 µM. 350,000 tested, 0.36% active. AID 720511;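 active = mean added fluorescence quench of at least 8% versus neutral control, with both replicates also reaching 8%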;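 also: cells transiently co-express mutant CFTR-F508del with the halide-sensitive YFP; corrector assay measuring rescue of mutant channel to the surface after 24 h compound exposure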
Cneo AK release – Cryptococcus neoformans lysis via adenylate kinase release. lysis activity, % at 15 µM. 360,000 tested, 0.2% active. C. neoformans lysis, adenylate kinase release luminescence, 4 h; normalised: neutral wells 0, clomiphene wells 100;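 active = mean lysis activity across replicates of at least 80%, whatever share of replicates individually reach that level; inactive = mean lysis activity below 80%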
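Assay system: log-phase C. neoformans yeast / Quantity: yeast cell density of 5 × 10^6 cells/mL / Medium: fresh YPD growth medium / Compound: single dose / Timing: static 4 h at 37 °C with compound, 1 h detection / Measured by: adenylate kinase release luminescence / Read-out: lysis from increased AK signal / Benchmarks: Clomiphene as positive lysis control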
DENV2 CPE rescue – protects cells from dengue virus 2 cytopathic effect. DENV2-infected cells, cytopathic effect rescue, plate reader. CPE inhibition, % at 9.99 µM. 350,000 tested, 1.7% active. AID 651640; in the data active = CPE inhibition above about 20%, passing the limit was not always enough; tested in BHK-21 cells;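 also: 0% = median of neutral control wells and 100% = median of positive control wells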
ERp5 inh – ERp5 (human) disulfide isomerase inhibition | Q15084 | ERp5 insulin aggregation, absorbance 650 nm, 90 min | inhibition, % at 9.99 µM | 350,000 tested, 0.05% active;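 active = mean replicate inhibition above about 25%, with every replicate also reaching it, limit read from the data, passing the limit was not always enough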
Target sequence (Q15084 whole entry, looked up): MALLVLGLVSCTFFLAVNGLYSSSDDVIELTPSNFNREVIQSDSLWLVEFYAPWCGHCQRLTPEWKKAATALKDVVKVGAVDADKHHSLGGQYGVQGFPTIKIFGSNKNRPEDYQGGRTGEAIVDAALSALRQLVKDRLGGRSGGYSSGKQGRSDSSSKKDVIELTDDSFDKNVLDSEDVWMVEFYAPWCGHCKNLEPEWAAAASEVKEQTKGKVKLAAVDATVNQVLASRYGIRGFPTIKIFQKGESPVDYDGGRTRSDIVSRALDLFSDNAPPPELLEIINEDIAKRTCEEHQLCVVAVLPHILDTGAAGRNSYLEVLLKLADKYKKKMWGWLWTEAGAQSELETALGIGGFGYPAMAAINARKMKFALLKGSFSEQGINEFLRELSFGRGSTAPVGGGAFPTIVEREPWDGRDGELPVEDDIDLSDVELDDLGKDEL
PDI turbidity – inhibitors of human protein disulfide isomerase | PDI insulin aggregation turbidity, A650, 90 min | inhibition, % at 10 µM | 350,000 tested, 0.052% active | P07237;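 active = mean inhibition across replicates of 30% or more, whatever share of single replicates reach that level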
Statin myotox sup – suppressors of simvastatin-induced myotoxicity in C2C12 myotubes; ATP luminescence, 48 h; scaled: DMSO 0, geranylgeraniol control 100; AID 602340; rescue of ATP level, % at 7.49 µM; 330,000 tested, 0.78% active;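 active = mean ATP rescue above about 67%, or every replicate alone reaching that limit, limit read from the data, passing the limit was not always enough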;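 also: myotubes were challenged with 10 µM simvastatin during compound exposure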
* hit, by the source's call; ! = repeats disagree. Rows were chosen to be rich in hits. Some 2.3% of all compounds tested hit in one or more screens of this group.

`CC(C)(O)c1ccc2c(c1)CCC1C(C)(C(=O)O)CCCC21C` (stereo not drawn) gave CFTR F508del cor -1, Cneo AK release 3, DENV2 CPE rescue -8, ERp5 inh -3 and Statin myotox sup 0.
For COc1cccc(CN(C)S(=O)(=O)c2cccs2)c1 the results were CFTR F508del cor 1, Cneo AK release -5, DENV2 CPE rescue 25*, ERp5 inh 2, PDI turbidity -15 and Statin myotox sup 22.
For O=C(CSc1nc(CCC2CCCC2)nc2ccccc12)NCc1ccc2c(c1)OCO2 the results were CFTR F508del cor 0, Cneo AK release 115*, DENV2 CPE rescue -4, ERp5 inh 2, PDI turbidity 3 and Statin myotox sup 13.
For CSc1ccccc1NS(=O)(=O)c1ccc2c(c1)OCCO2 the results were CFTR F508del cor 0, Cneo AK release -2, DENV2 CPE rescue -6, ERp5 inh -1, PDI turbidity -2 and Statin myotox sup 92*.
Screening CO[C@@H]1CN(C)C(=O)c2ccc(NC(=O)CC(F)(F)F)cc2OC[C@H](C)N(C(=O)C2CCOCC2)C[C@H]1C returned CFTR F508del cor -8, DENV2 CPE rescue -2 and ERp5 inh -1.
For C[C@@H]1CN([C@H](C)CO)C(=O)c2cc(NC(=O)Nc3ccc(C(F)(F)F)cc3)ccc2O[C@@H](C)CCCCO[C@H]1CN(C)C(=O)c1ccccc1 the results were CFTR F508del cor 3, Cneo AK release -3, DENV2 CPE rescue -4 and ERp5 inh -3.
`Cc1ccc(S(=O)(=O)Nc2ccc3c(c2)C(=O)N([C@H](C)CO)C[C@H](C)[C@@H](CN(C)S(=O)(=O)c2ccccc2)O3)cc1` gave CFTR F508del cor 0, Cneo AK release -2, DENV2 CPE rescue 39*, ERp5 inh 11 and Statin myotox sup -47.
For COC(=O)CN1C(=O)C2(OCCCO2)c2cc(Br)ccc21 the results were Cneo AK release -1, ERp5 inh 0, PDI turbidity 2 and Statin myotox sup -38.
Screening C[C@@H]1CN([C@H](C)CO)C(=O)c2cc(NC(=O)C3CCCCC3)ccc2O[C@@H](C)CCCCO[C@@H]1CN(C)C(=O)Cc1ccccc1 returned CFTR F508del cor 2, Cneo AK release -3 and DENV2 CPE rescue 2.
For O=[N+]([O-])c1ccc(C[n+]2cccc(O)c2)cc1 the results were CFTR F508del cor -3, Cneo AK release 2, DENV2 CPE rescue 67*, ERp5 inh 3, PDI turbidity -2 and Statin myotox sup 2.
For COC(=O)C1=C(C)N(C)C(=NCc2ccccc2)NC1c1ccccc1C(F)(F)F (stereo not drawn) the results were CFTR F508del cor 1 and ERp5 inh 1.
Screening c1ccc(Nc2nc(-c3cccs3)cs2)nc1 returned Cneo AK release -4, PDI turbidity 4 and Statin myotox sup 148*.
C[C@H]1CCCCO[C@H](CN(C)Cc2ccccc2)[C@@H](C)CN([C@@H](C)CO)C(=O)c2cc(NC(=O)Nc3ccc(C(F)(F)F)cc3)ccc2O1 was read as CFTR F508del cor 3, Cneo AK release -15, DENV2 CPE rescue 39* and ERp5 inh -4.
Screening COc1ccc2c3c([nH]c2c1)[C@@H](CO)N(C(=O)C1CCCC1)CC31CN(C(=O)NC(C)C)C1 returned CFTR F508del cor -1, DENV2 CPE rescue 10 and ERp5 inh -3.
Screening Cc1ccsc1/C=N/N1CCOCC1 returned CFTR F508del cor -1, DENV2 CPE rescue 8, ERp5 inh 3 and PDI turbidity -7.
Screening C[C@@H]1CN([C@H](C)CO)S(=O)(=O)c2ccc(C#Cc3ccc(F)cc3)cc2O[C@H]1CN(C)C(=O)NC1CCCC1 returned CFTR F508del cor 1, Cneo AK release 82*, DENV2 CPE rescue -13, ERp5 inh 1 and Statin myotox sup -10.
For CCCNC(=O)N1C[C@@H]2[C@H](c3ccccc31)[C@H](CO)N2Cc1ccc(OC)cc1 the results were CFTR F508del cor 8.2*, Cneo AK release 101*, DENV2 CPE rescue 3, ERp5 inh 4 and Statin myotox sup -10.
For O=C(Nc1cccc(Cl)c1)C1CCCN(S(=O)(=O)c2ccc(F)cc2)C1 (stereo not drawn) the results were Cneo AK release -1, PDI turbidity 1 and Statin myotox sup 125*.

Bioassay records: PubChem BioAssay, Broad Institute
